Data set [1] in a line: Cytotoxicity against human K562/A02 cells at 5 uM after 48 hrs by MTT assay. Type of data set: cell-based. The note with it: k562/a02, 48 h. The essentials: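 Adriamycin-selected K562/A02 cells given test compound alone at 5 µM for 48 h; cytotoxicity scored by MTT as intrinsic growth inhibition.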
Data set [2] is described as follows: Reversal of P-gp-mediated multidrug resistance in human K562/A02 cells assessed as reduction of adriamycin IC50 at 5 uM after 48 hrs by MTT assay. Type of data set: cell-based. The note with it: K562/A02, 48 h. The essentials:
(§1)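 MTT on K562/A02 cells exposed to a series of adriamycin concentrations, with or without modulator at 5 µM; 0.1% DMSO as solvent control. Reversal fold = adriamycin IC50 without modulator / IC50 with modulator.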
A general note: Tetrazolium dyes change colour on reduction, which living cells bring about.

Data set [3] can be described thus: Resistance factor, ratio of adriamycin IC50 for human K562/A02 cells over-expressing Pgp to adriamycin IC50 for human K562/A02 cells over-expressing Pgp in presence of 5 uM compound. It counts as functional. A digest of the protocol:
as §1

Data set [4] can be described thus: Reversal of P-gp-mediated multidrug resistance in human K562/A02 cells assessed as reduction of adriamycin IC50 at 5 uM incubated for 24 hrs prior to adriamycin treatment measured after 48 hrs by MTT assay. It counts as cell-based. The essentials:
(§2)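 K562/A02 cells incubated 24 h with 5 µM modulator, verapamil or vehicle, then washed with growth medium. […] Reversal fold = IC50 without modulator / IC50 with modulator. Two to three experiments, mean ± SEM.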

The nature of data set [5]: Reversal of P-gp-mediated multidrug resistance in human K562/A02 cells assessed as reduction of adriamycin IC50 at 2.5 uM after 48 hrs by MTT assay. Type of data set: cell-based. The note with it: K562/A02, 48 h. The essentials:
(§3)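 K562/A02 (P-gp-overexpressing) cells given graded adriamycin plus modulator at 2.5, 1.25, 0.625, 0.31, 0.156, 0.078 or 0.04 µM; verapamil 2.5 µM as positive control; adriamycin IC50 by MTT. Reversal fold = IC50 without modulator / IC50 with modulator. Two to three experiments, mean ± SEM.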

Data set [6] in a line: Resistance factor, ratio of adriamycin IC50 for human K562/A02 cells over-expressing Pgp to adriamycin IC50 for human K562/A02 cells over-expressing Pgp in presence of 5 uM compound incubated for 24 hrs prior to adriamycin treatment. It counts as functional. The essentials: as §2
A short description of data set [7]: Reversal of P-gp-mediated multidrug resistance in human K562/A02 cells assessed as reduction of adriamycin IC50 at 5 uM incubated for 24 hrs followed by adriamycin treatment 6 hrs post compound washout measured after 48 hrs by MTT assay. It counts as cell-based. The essentials:
as §2

Data set [8] in a line: Reversal of P-gp-mediated multidrug resistance in human K562/A02 cells assessed as reduction of adriamycin IC50 at 5 uM incubated for 24 hrs followed by adriamycin treatment post compound washout measured after 48 hrs by MTT assay. It counts as cell-based. A digest of the protocol:
as §2

The nature of data set [9]: Resistance factor, ratio of adriamycin IC50 for human K562/A02 cells over-expressing Pgp to adriamycin IC50 for human K562/A02 cells over-expressing Pgp in presence of 5 uM compound incubated for 24 hrs followed by adriamycin treatment post compound washout. Type of data set: functional. A digest of the protocol:
as §2

Data set [10] can be described thus: Reversal of P-gp-mediated multidrug resistance in human K562/A02 cells assessed as reduction of adriamycin IC50 at 5 uM incubated for 24 hrs followed by adriamycin treatment 12 hrs post compound washout measured after 48 hrs by MTT assay. Type of data set: cell-based. A digest of the protocol: as §2
The nature of data set [11]: Resistance factor, ratio of adriamycin IC50 for human K562/A02 cells over-expressing Pgp to adriamycin IC50 for human K562/A02 cells over-expressing Pgp in presence of 2.5 uM compound. Type of data set: functional. The essentials:
as §3

Data set [12] in a line: Cytotoxicity against human K562/A02 cells after 48 hrs by MTT assay. Type of data set: functional, cell-based. Conditions: K562/A02, 48 h.

Counter-ions that a name gives are not always drawn. Bounds are passed on as bounds.

As to `COc1cc(OC)cc(C(=O)Nc2ccccc2OCc2cn(CCN3CCc4cc(OC)c(OC)cc4C3)nn2)c1`, the Activity in data set [1] is on record as under 10%. Further, the half-maximal inhibitory concentration (IC50) (commonly the concentration needed to halve the response being measured) in [2] was 13.8 µM. The “Ratio IC50” value in [3] is on record as 3.9.
The matching figures for `COc1cc2c(cc1OC)CN(CCn1cc(COc3ccccc3NC(=O)c3cccc(Cl)c3)nn1)CC2`: under 10%, 11 µM and 4.9.
As to `COc1cc2c(cc1OC)CN(CCn1cc(COc3ccccc3NC(=O)c3ccccc3[N+](=O)[O-])nn1)CC2`, the Activity in [1] is under 10%. The IC50 in data set [2] came out at 15.6 µM. The “Ratio IC50” value in data set [3] turned out to be 3.5.
On to `COc1ccc(CCN(C)CCCC(C#N)(c2ccc(OC)c(OC)c2)C(C)C)cc1OC` (stereo not given) [VERAPAMIL], for which the IC50 in [4] was 9.6 µM; in data set [5], 15.9 µM; in [2], 6.8 µM; in [7], over 80 µM; in data set [8], 40.8 µM; in data set [10], over 80 µM. In addition, the “Ratio IC50” value in data set [6] is 8.4; in data set [3] it was 8.7; in data set [9], 1.9; in data set [11], 3.4.
`COc1cc2c(cc1OC)CN(CCn1cc(COc3ccccc3NC(=O)c3cccc([N+](=O)[O-])c3)nn1)CC2` showed an Activity in data set [1] of under 10%. Further, in data set [2], the IC50 was 15.1 µM. For the same compound, the “Ratio IC50” value in [3] is given as 3.6.
In data set [1], `COc1cc2c(cc1OC)CN(CCn1cc(COc3ccccc3NC(=O)c3ccc4ccccc4n3)nn1)CC2` yielded an Activity of under 10%. Also, the IC50 in [2] turned out to be 5.21 µM. Moreover, the “Ratio IC50” value in data set [3] worked out at 10.4.
The matching figures for `COc1cc2c(cc1OC)CN(CCn1cc(COc3ccccc3NC(=O)c3cccc(C)c3)nn1)CC2`: under 10%, 7.16 µM and 7.6.
Compound `COc1cc2c(cc1OC)CN(CCn1cc(COc3ccccc3NC(=O)c3ccc(Cl)cc3)nn1)CC2` showed an Activity in data set [1] of under 10%. Further, the IC50 in [2] stood at 5.21 µM. Moreover, the “Ratio IC50” value in data set [3] is recorded as 10.4.
The matching figures for `COc1cccc(C(=O)Nc2ccccc2OCc2cn(CCN3CCc4cc(OC)c(OC)cc4C3)nn2)c1`: under 10%, 9.71 µM and 5.6.
The matching figures for `COc1cc2c(cc1OC)CN(CCn1cc(COc3ccccc3NC(=O)c3ccc(N(C)C)cc3)nn1)CC2`: under 10%, 9.32 µM and 5.8.
The matching figures for `COc1ccc(C(=O)Nc2ccccc2OCc2cn(CCN3CCc4cc(OC)c(OC)cc4C3)nn2)cc1`: under 10%, 6.25 µM and 8.7.
As for `COc1cc2c(cc1OC)CN(CCn1cc(COc3ccccc3NC(=O)c3cccnc3)nn1)CC2`, the Activity in data set [1] was under 10%. Moreover, the concentration for half-maximal inhibition (IC50) in data set [2] was 18.9 µM. For the same compound, in [3], the “Ratio IC50” value is recorded as 2.9.
For the compound `COc1cc2c(cc1OC)CN(CCn1cc(COc3ccccc3NC(=O)c3cc(OC)c(OC)c(OC)c3)nn1)CC2`, the Activity in data set [1] is under 10%. Moreover, in data set [2], the IC50 amounted to 3.23 µM. Also, the “Ratio IC50” value in data set [3] amounted to 16.8.
As to `COc1cc2c(cc1OC)CN(CCn1cc(COc3ccccc3NC(=O)c3ccc(C#N)cc3)nn1)CC2`, in data set [1], the Activity is on record as under 10%. Further, the IC50 in data set [2] came out at 14.4 µM. Also, the “Ratio IC50” value in [3] worked out at 3.6.
On to `COc1cc2c(cc1OC)CN(CCn1cc(COc3ccccc3NC(=O)c3ccccc3)nn1)CC2`, for which the Activity in data set [1] was under 10%. The concentration for half-maximal inhibition (IC50) in data set [2] amounted to 10.8 µM. Besides, the “Ratio IC50” value in [3] stood at 5.
The matching figures for `COc1cc2c(cc1OC)CN(CCn1cc(COc3ccccc3NC(=O)c3ccc(C)cc3)nn1)CC2`: under 10%, 7.25 µM and 7.5.
The compound `COc1cc2c(cc1OC)CN(CCn1cc(COc3ccccc3NC(=O)c3cnc4ccccc4c3)nn1)CC2` had an Activity in data set [1] of under 10%. Further, in [2], the half-maximal inhibitory concentration (IC50) stood at 8.89 µM. Besides, the “Ratio IC50” value in [3] came to 6.1.
On to `COc1cccc2c1C(=O)c1c(O)c3c(c(O)c1C2=O)C[C@@](O)(C(=O)CO)C[C@@H]3O[C@H]1C[C@H](N)[C@H](O)[C@H](C)O1` [DOXORUBICIN HYDROCHLORIDE], for which, in [12], the IC50 came to 54.2 µM.
In turn, `COc1cc2c(cc1OC)CN(CCn1cc(COc3ccccc3NC(=O)c3ccccc3OC)nn1)CC2` gave an Activity in [1] of under 10%. For the same compound, the half-inhibitory concentration (IC50) in data set [2] came out at 6.75 µM. Besides, in [3], the “Ratio IC50” value is reported as 8.1.
The matching figures for `COc1ccc(C(=O)Nc2ccccc2OCc2cn(CCN3CCc4cc(OC)c(OC)cc4C3)nn2)cc1OC`: under 10%, 6.45 µM and 8.4.

The values above are taken from ChEMBL document CHEMBL3352496, “Design, synthesis and evaluation of novel triazole core based P-glycoprotein-mediated multidrug resistance reversal agents” (Bioorg Med Chem, 2014).
